The text below walks through data of ChEMBL document CHEMBL1130234 (J Med Chem, 1997).

Data set [1] can be described thus: Antioxidant potential was assessed from reducing activity against 2,2,di-phenyl-1-picrylhydrazyl.
Data set [2] in a line: Partition coefficient (logP). It counts as physicochemical. As to conditions: octanol/water.
Data set [3] has as its system HaCaT. The experiment in a line: Cytotoxic activity (2 uM) was measured by the amount of LDH (mU) release in HaCaT cells. It counts as functional, Homo sapiens. The essentials:
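HaCaT cells exposed to test compound at 2 μM; LDH activity (mU) released into the culture medium measured and compared with vehicle control; N = 3.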

For data set [4], the target named is T1, Arachidonate 5-lipoxygenase (Bos taurus, UniProt Q9BEG3).
T1 sequence (Q9BEG3 whole entry): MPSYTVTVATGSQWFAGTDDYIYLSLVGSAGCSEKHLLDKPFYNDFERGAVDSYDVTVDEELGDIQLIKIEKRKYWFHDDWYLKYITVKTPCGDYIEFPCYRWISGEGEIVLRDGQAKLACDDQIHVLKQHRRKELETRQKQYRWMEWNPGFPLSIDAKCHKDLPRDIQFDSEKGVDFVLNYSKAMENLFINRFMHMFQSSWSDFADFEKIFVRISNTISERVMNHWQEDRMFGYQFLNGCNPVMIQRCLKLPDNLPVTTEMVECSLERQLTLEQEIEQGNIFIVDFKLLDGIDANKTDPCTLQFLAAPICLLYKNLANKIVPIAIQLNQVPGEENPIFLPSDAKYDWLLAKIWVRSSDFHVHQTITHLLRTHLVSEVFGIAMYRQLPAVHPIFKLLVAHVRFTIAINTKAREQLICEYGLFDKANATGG
Description: 5-LO inhibitory activity was determined by inhibition of LTB4 biosynthesis in bovine polymorphonuclear leukocytes (PMNL). It counts as functional, cell-based. The essentials: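 LTB4 biosynthesis measured in bovine polymorphonuclear leukocytes, with NDGA as the standard inhibitor; N = 3 or more, significance versus control at P < 0.01.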

The subject of data set [5] is HaCaT. Description: Antiproliferative (inhibition of cell growth) activity against HaCaT cells (human keratinocyte line). It counts as functional, cell-based. The essentials: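 HaCaT human keratinocytes treated for 48 h. Proliferation assessed by directly counting dispersed cells under a phase-contrast microscope; N = 3, significance versus control at P < 0.01.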

Usually logP stands for the decadic logarithm of the partition coefficient of the neutral form, usually between octanol and water. Higher therefore signals a more lipophilic compound. As usually defined, the IC50 is the concentration needed to halve the response being measured. In turn, `CCCCC(=O)C1c2cccc(O)c2C(=O)c2c(O)cccc21` registered a kDPPH in data set [1] of 7 M⁻¹ s⁻¹. Moreover, the logP in data set [2] amounted to 4.12. In addition, the LDH in data set [3] was 214 mU. Also, the IC50 in data set [4] is over 30 µM; in data set [5], 4.4 µM.

`COc1cccc2c1Cc1c(OC)cccc1C2=O` came in with a kDPPH in data set [1] of under 2 M⁻¹ s⁻¹. In data set [2], this compound showed a logP of 3.68. This compound also yielded an LDH in data set [3] of 137 mU. The figures for the IC50 in data set [4] and in data set [5] were 8 µM and over 5 µM, respectively.

Take `O=C1c2c(O)cccc2C(Cc2ccccc2)(Cc2ccccc2)c2cccc(O)c21`: the kDPPH in data set [1] is under 2 M⁻¹ s⁻¹. This compound registered a lipophilicity (logP) in data set [2] of 4.33. In data set [3], this compound had an LDH of 167 mU. The IC50 was over 30 µM in data set [4] and over 5 µM in data set [5].

Turning to `O=C1c2cccc(O)c2C(=O)c2c(O)cccc21` [DANTHRON], the kDPPH in data set [1] was under 2 M⁻¹ s⁻¹. The compound further returned a logP in data set [2] of 4.16. Moreover, the LDH in data set [3] came to 170 mU. The IC50 in data set [4] was over 30 µM; in data set [5] it was over 5 µM.

The compound `CC(=O)Oc1cccc2c1C(=O)c1c(O)cccc1C2` registered a kDPPH in data set [1] of 16.1 M⁻¹ s⁻¹. This compound also showed a logP in data set [2] of 3.25. The LDH in data set [3] was 243 mU. Also, the IC50 in data set [4] came to 6 µM; in data set [5], 0.8 µM.

For `O=C1c2ccccc2Cc2c1ccc(O)c2O`, the kDPPH in data set [1] is over 100 M⁻¹ s⁻¹. The logP in data set [2] amounted to 3.81. Besides, in data set [3], the LDH came to 144 mU. For the same compound, the values for the IC50 in data set [4] and in data set [5] were 4 µM and over 5 µM, respectively.

Regarding `CC(=O)Oc1cccc2c1C(=O)c1c(cccc1OC(C)=O)C2`, the kDPPH in data set [1] is 3.6 M⁻¹ s⁻¹. The same compound returned a logP in data set [2] of 2.4. In data set [3], the LDH came out at 314 mU. For the same compound, the values for the concentration for half-maximal inhibition (IC50) in data set [4] and in data set [5] were 9 µM and 0.7 µM, respectively.

`Cc1cc(O)c2c(c1)Cc1cccc(O)c1C2=O` came in with a kDPPH in data set [1] of 15.3 M⁻¹ s⁻¹. The compound further showed a lipophilicity (logP) in data set [2] of 4.8. The compound further had an LDH in data set [3] of 211 mU. The values for the half-maximal inhibitory concentration (IC50) in data set [4] and in data set [5] were over 30 µM and 1.5 µM, respectively.

In turn, `Cc1ccc2c(c1O)C(=O)c1c(O)cccc1C2` showed a kDPPH in data set [1] of 17.2 M⁻¹ s⁻¹. The same compound had a lipophilicity (logP) in data set [2] of 4.99. In data set [3], this compound returned an LDH of 126 mU. Also, the figures for the IC50 in data set [4] and in data set [5] were over 30 µM and 1.5 µM, respectively.

In turn, `CC(=O)C1c2cccc(O)c2C(=O)c2c(O)cccc21` showed a kDPPH in data set [1] of 17.6 M⁻¹ s⁻¹. The compound further returned a lipophilicity (logP) in data set [2] of 3.49. In data set [3], this compound came in with an LDH of 317 mU. Also, the half-maximal inhibitory concentration (IC50) worked out at 18 µM in data set [4] and 2.6 µM in data set [5].

Compound `O=C1c2ccccc2Cc2ccccc21` [ANTHRONE] registered a kDPPH in data set [1] of under 2 M⁻¹ s⁻¹. The compound also had a logP in data set [2] of 3.46. The LDH in data set [3] is 165 mU. Further, the values for the IC50 in data set [4] and in data set [5] were 2 µM and over 5 µM, respectively.

Turning to `O=C1c2cccc(O)c2Cc2c(O)cccc21`, the kDPPH in data set [1] is under 2 M⁻¹ s⁻¹. Further, in data set [2], the logP was 2.17. This compound had an LDH in data set [3] of 144 mU. Moreover, the values for the IC50 in data set [4] and in data set [5] were 4 µM and over 5 µM, respectively.
